Most compounds without a hit are left out; they make up all but 2.2% or so of the library.
ASAP1 GAP inh – inhibitors of human ASAP1 ArfGAP activity, primary screen, biochemical, fluorescence polarization. ASAP1-stimulated ARF1 GTP hydrolysis, GDP FP detection. inhibition, % at 16.5 µM. actives 0.19% (n = 360,000). AID 624377, 2012; in the data active = inhibition above about 25%
Exocytosis inh – LAMP-1 surface exposure blockers, TALL-104 cells – cell-based, flow cytometry, MLPCN library, primary screen; TALL-104 LAMP-1 surface exposure; cells stimulated with thapsigargin and PMA; inhibition, % at 10 µM; actives 0.66% (n = 360,000); AID 651702, 2012;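 active = inhibition above about 55%, limit read from the data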
V-ATPase pH – regulators of yeast V-ATPase proton pumping, primary screen, pHLuorin cytosolic pH fluorescence. response, % at 10 µM. S. cerevisiae. actives 0.37% (n = 350,000). AID 504577, 2011; in the data active = response mostly above about 7.3%, no sharp cut-off; inactive = mostly below about 5.4%; note: actives read high
ARFGAP1 inh – inhibitors of rat ARFGAP1 GAP activity, primary screen, biochemical, fluorescence polarization, GDP tracer; ADP-ribosylation factor GTPase-activating protein 1 (Rattus norvegicus), Q62848; Arfgap1-stimulated ARF1 GTP hydrolysis, GDP FP detection; inhibition, % at 16.5 µM; actives 0.26% (n = 360,000); AID 651572, 2012;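 active = inhibition above a per-plate limit, mean inhibition of low control wells plus 3 SD, cut at about 25% in these data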
Target sequence (Q62848 1-136 limits assumed): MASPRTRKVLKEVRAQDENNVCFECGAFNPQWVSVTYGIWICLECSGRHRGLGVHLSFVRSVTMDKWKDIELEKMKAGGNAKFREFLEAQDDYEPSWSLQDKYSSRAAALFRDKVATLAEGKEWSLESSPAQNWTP
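material = rat Arfgap1 catalytic domain, aa 1-136 | also added = human ARF1(Δ1-17)-GTP substrate | compound dosing = one concentration, 16.5 µM, DMSO 1.26% | times = GTP hydrolysis reaction 2 h at 25 °C | measured by = FP, GDP Alexa 633 tracer displaced from anti-GDP antibody, 620/688 nm | evaluation = percent inhibition of Arfgap1-stimulated GTP hydrolysis | replication = single well per compound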
NRP1-CendR mod – modulators of CendR peptide binding to NRP-1, primary screen, biochemical, fluorescence polarization, uHTS. Neuropilin-1 (Homo sapiens), O14786. FAM-RPARPAR peptide binding to NRP-1. inhibition, % at 25 µM. actives 0.85% (n = 360,000). AID 602438, 2012;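 active = inhibition or corrected inhibition above about 18%, plus a signal ratio from 0.5 to 1.5, limit read from the data, passing the limit was not always enough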
Exocytosis CP01 – inhibitors of lytic granule exocytosis, confirmation, TALL-104 cells, flow cytometry, Cherry Pick01. inhibition, % at 10 µM. actives 11% (n = 1,500). shares compounds with Exocytosis inh. LAMP-1 externalization; stimulated with PMA plus thapsigargin; in the data active = inhibition above about 60%
Of the large screens only hits and unclear results are named; the others gave an inactive call (follow-up assays come after a bar, where shown).

CCOC(=O)c1cc(-c2csc(Nc3c(C)cc(C)cc3C)n2)on1	Exocytosis inh 91 | Exocytosis CP01 86
C#CCNC[C@@H]1CSCCS(=O)(=O)N1	none (no result: Exocytosis inh, V-ATPase pH, NRP1-CendR mod)
CC(C)[C@H](NC(=O)[C@@H](N)Cc1ccccc1)C(=O)N1CCC2CCN(Cc3ccccc3)CC21 (some centres undefined)	none (no result: Exocytosis inh, V-ATPase pH, NRP1-CendR mod)
Clc1ccc(CNC2CCN(Cc3ccccc3)CC2)cc1	Exocytosis inh 67 | Exocytosis CP01 inactive
O=C(NCC1CCCO1)c1cc(S(=O)(=O)N2CCOCC2)ccc1Cl (centres undefined)	none
Oc1ccccc1-c1nc(NC2CCCC2)c2ccccc2n1	Exocytosis inh 64 | Exocytosis CP01 inactive
CC(C)c1ccc(/C=C2\SC(=O)N(CC(=O)NCCCn3ccnc3)C2=O)cc1	none
O=C(NCc1ccccc1)C1(c2ccccc2)CCN(S(=O)(=O)c2ccccc2)CC1	Exocytosis inh 63 | Exocytosis CP01 inactive
COc1ccccc1CNc1nc(NC(C)C)nc2cc(-c3ccccc3)sc12	none (no result: V-ATPase pH)
CCN(c1ccccc1)S(=O)(=O)c1ccc(OC)c(NC(=O)CNCCc2ccccc2)c1	Exocytosis inh 85 | Exocytosis CP01 inactive
Cc1ccccc1NCC(=O)Nc1cc(S(=O)(=O)N2CCCCC2)ccc1C	none
CCOc1ccc(OCC(O)CNC2CCN(Cc3ccccc3)CC2)cc1 (centres undefined)	none
Cc1ccc(C)c(CN2CCC(CNC(=O)Nc3ccc(Cl)cc3)CC2)c1	Exocytosis inh 66 | Exocytosis CP01 inactive
CCOC(=O)c1ccc(NC(=O)c2sc3nc(N4CCOCC4)c4c(c3c2N)CCCC4)cc1	Exocytosis inh 93 | Exocytosis CP01 inactive
CCOC(=O)C1CCCN(S(=O)(=O)CCNC(=O)c2ccc3c(c2)OCO3)C1 (centres undefined)	none
CCOC(=O)c1ccc(NC(=O)COc2ccc(CNC3CCCCC3)cc2OC)cc1	Exocytosis inh 60 | Exocytosis CP01 inactive
Cc1ccnc(NC(=O)C2CCN(S(=O)(=O)c3ccc(C)c(C)c3)CC2)c1	Exocytosis inh 65 | Exocytosis CP01 inactive
COc1ccccc1CC(=O)c1ccc(OCc2ccccc2)cc1	Exocytosis inh 81.1 | Exocytosis CP01 inactive
Cc1ccnc(Nc2nc(-c3ccc(O)c(O)c3)cs2)c1	Exocytosis inh 72 | Exocytosis CP01 inactive
COc1ccc(C(=O)C(=O)N2CCN(S(=O)(=O)c3cccc4c(N(C)C)cccc34)CC2)cc1OC	none (no result: Exocytosis inh, V-ATPase pH, NRP1-CendR mod)
CN(C)CCCN1CC(=O)N2CCc3ccc(Br)cc3C2CC1=O (centres undefined)	none (no result: Exocytosis inh, V-ATPase pH, NRP1-CendR mod)
NC(=S)Nc1nccc(-c2cccs2)n1	none
Cc1oc(-c2ccccc2F)nc1CS(=O)CC(=O)NC1CCCCC1 (centres undefined)	none
CCCCCCCCN1C(=O)[C@@H](CC(=O)NCCc2ccccc2OC)C[C@@]2(C(=O)OC)C1=C[C@H](C(C)(C)C)O[C@@H]2C	none (no result: Exocytosis inh, V-ATPase pH, NRP1-CendR mod)
COc1ccc(-c2cc(NC(=O)Cc3c[nH]c4ccccc34)ccc2N(C)c2cccnc2)cc1F	none (no result: Exocytosis inh, V-ATPase pH, NRP1-CendR mod)
COc1ccc(Cc2nnc(NC(=O)C3CCN(C(=O)c4ccco4)CC3)s2)cc1	Exocytosis inh 57 | Exocytosis CP01 inactive
CCCc1cc(CN2CCOCC2)c(O)c(CN2CCOCC2)c1O	Exocytosis inh 79 | Exocytosis CP01 inactive
C=C1c2nc3ccccc3n2C=C(c2ccc(C)cc2)N1c1ccccc1	Exocytosis inh 90 | Exocytosis CP01 inactive
CCCNC(=O)c1ccc2c(=O)c(O)c(-c3ccc(F)cc3)[nH]c2c1	none (no result: ASAP1 GAP inh, ARFGAP1 inh)
O=C(Nc1nc(-c2nc3ccccc3s2)cs1)c1ccc(S(=O)(=O)N2CCOCC2)cc1	Exocytosis inh 62 | Exocytosis CP01 inactive
